Source: ChEMBL document CHEMBL1122721, “Synthesis and antiarrhythmic activity of new 1-[1-[2-[3-(alkylamino)-2-hydroxypropoxy]phenyl]vinyl]-1 H-imidazoles and related compounds” (J Med Chem, 1984)

How the values were obtained:
Cavia porcellus [1] = organism: Cavia porcellus; assay: Maximal follow rate showing the contractile frequencies of atria to electrical stimulation 10 min after incubation with right atria of guinea pig.; format: functional
Procedure, shortened: (§1)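 Isolated right atria driven by electrical stimulation (Dawes' method). Maximal follow rate, the highest contractile frequency the atria follow, measured as an index of refractory period 10 min after incubation with compound.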

Mus musculus [2] = assay: Compound was evaluated for ventricular extrasystole activity, 3 min before aconitine infusion, at a dose of 3 mg/kg, intravenously administered in mice; S=significant antiarrhythmic effect; format: functional, organism-based; set-up: dose 3 mg/kg; details: Heart
Procedure, shortened: (§2)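 Aconitine arrhythmia model in pentobarbital-anesthetized male mice (20-35 g). Test compound was given iv 3 min or po 30 min before continuous tail-vein infusion of aconitine (0.685 µg/min). Lead II ECG recorded; onset times of ventricular extrasystole (VES) and ventricular tachycardia (VT) were measured.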

Mus musculus [3] = assay: Compound was evaluated for ventricular tachycardia activity in intravenously administered mice, 3 min before aconitine infusion, at a dose of 3 mg/kg; S=significant antiarrhythmic effect; format: functional, organism-based; set-up: dose 3 mg/kg; details: Heart; procedure, shortened: as §2
[4] = Lethal dose in mice (LD50) (following i.v. dosing); details: mouse, in vivo, iv
[5] = target: Adrenergic receptor beta (Cavia porcellus); assay: Beta adrenergic receptor blocking activity measured by the inotropic effect was determined 1 hr after pretreament of the right atria in guinea pig
[6] = target: Adrenergic receptor beta (Cavia porcellus); assay: Beta adrenergic receptor blocking activity measured by the chronotropic effect was determined 1 hr after pretreatment of the right atria in guinea pig
Mus musculus [7] = assay: Compound was evaluated for ventricular tachycardia activity in intravenously administered mice, 3 min before aconitine infusion, at a dose of 10 mg/kg; S=significant antiarrhythmic effect; format: functional, organism-based; set-up: dose 10 mg/kg; details: Heart; procedure, shortened: as §2
Mus musculus [8] = assay: Compound was evaluated for ventricular extrasystole activity, 3 min before aconitine infusion, at a dose of 10 mg/kg, intravenously administered in mice; S=significant antiarrhythmic effect; format: functional, organism-based; set-up: dose 10 mg/kg; details: Heart; procedure, shortened: as §2
Mus musculus [9] = assay: Compound was evaluated for ventricular extrasystole, 30 min before aconitine infusion, at a dose of 30 mg/kg, perorally administered in mice; S=significant antiarrhythmic effect; format: functional, organism-based; set-up: dose 30 mg/kg; details: Heart; procedure, shortened: as §2
Mus musculus [10] = assay: Compound was evaluated for ventricular tachycardia activity in intravenously administered mice, 3 min before aconitine infusion, at a dose of 1 mg/kg; S=significant antiarrhythmic effect; format: functional, organism-based; set-up: dose 1 mg/kg; details: Heart; procedure, shortened: as §2
Mus musculus [11] = assay: Compound was evaluated for ventricular tachycardia activity in perorally administered mice, 30 min before aconitine infusion, at a dose of 30 mg/kg; S=significant antiarrhythmic effect; format: functional, organism-based; set-up: dose 30 mg/kg; details: Heart; procedure, shortened: as §2
Mus musculus [12] = assay: Compound was evaluated for ventricular extrasystole activity, 3 min before aconitine infusion, at a dose of 1 mg/kg, intravenously administered in mice; S=significant antiarrhythmic effect; format: functional, organism-based; set-up: dose 1 mg/kg; details: Heart; procedure, shortened: as §2
Mus musculus [13] = assay: Compound was evaluated for ventricular extrasystole, 3 min before aconitine infusion, at a dose of 3 mg/kg, intravenously administered in mice; S=significant antiarrhythmic effect; details: Heart
Cavia porcellus [14] = organism: Cavia porcellus; assay: Effect on maximal follow rate showing the contractile frequencies of atria to electrical stimulation 10 min after incubating compound with right atria of guinea pig; format: functional; procedure, shortened: as §1
Mus musculus [15] = assay: Compound was evaluated for ventricular tachycardia activity in perorally administered mice, 30 min before aconitine infusion, at a dose of 10 mg/kg; S=significant antiarrhythmic effect; format: functional, organism-based; set-up: dose 10 mg/kg; details: Heart; procedure, shortened: as §2
Canis familiaris [16] = assay: Effect on ischemic arrhythmias was studied in dogs, by glass bead method. 60 mg/kg was administered perorally and percent sinus beats after compound administration, was reported.; format: functional, Canis lupus familiaris; details: route oral
Procedure, shortened: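 Conscious dogs; ventricular arrhythmias induced by inserting a glass bead into a coronary artery, with marked arrhythmias persisting for 24 h. Compound given orally. Lead II ECG recorded continuously by telemetry. Percent sinus beats measured before and after dosing, and duration of effect in min recorded.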

Canis familiaris [17] = assay: Effect on ischemic arrhythmias was studied in dogs, by glass bead method. 60 mg/kg was administered perorally and percent sinus beats before compound administration, was reported.; format: functional, Canis lupus familiaris; details: route oral
Procedure, shortened: (§3)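 Conscious dogs with ischemic ventricular arrhythmias persisting for 24 h after a glass bead was inserted into a coronary artery. Compound was given iv or orally. Lead II ECG recorded continuously by telemetry. Percent sinus beats taken before and after dosing, plus duration of effect (min).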

Mus musculus [18] = assay: Compound was evaluated for ventricular extrasystole, 30 min before aconitine infusion, at a dose of 10 mg/kg, perorally administered in mice; S=significant antiarrhythmic effect; format: functional, organism-based; set-up: dose 10 mg/kg; details: Heart; procedure, shortened: as §2
Canis familiaris [19] = organism: Canis familiaris; assay: Duration of ischemic arrhythmias in dogs determined in minutes.
Canis familiaris [20] = assay: Effect on ischemic arrhythmias was studied in dogs. 3 mg/kg was injected intravenously and percent sinus beats after compound administration, was reported.; format: functional, Canis lupus familiaris; details: route intravenous; procedure, shortened: as §3
Canis familiaris [21] = assay: Effect on ischemic arrhythmias was studied in dogs. 3 mg/kg was injected intravenously and percent sinus beats before compound administration, was reported.; format: functional, Canis lupus familiaris; details: route intravenous; procedure, shortened: as §3

Structure (SMILES) | Decrease (Cavia porcellus [1]) | Activity (Mus musculus [2]) | Activity (Mus musculus [3]) | LD50 [4] | pA2 [5] | pA2 [6] | also measured
C=C(c1c(C)c(C)cc(Cl)c1OCC(O)CNC(C)(C)C)n1ccnc1 (stereo not drawn) | 31.9% | Anti-arrhythmic | Anti-arrhythmic | 18.8 mg/kg | 6.21 | 6.18 | 
C=C(c1ccccc1OCC(O)CN(C)C)n1ccnc1 (stereo not drawn) | 30.7% |  |  | 45.4 mg/kg | 6.12 | 5.41 | Activity (Mus musculus [7]): Anti-arrhythmic; Activity (Mus musculus [8]): Anti-arrhythmic
C=C(c1c(C)c(C)cc(Cl)c1OCC(O)CNC(C)C)n1ccnc1 (stereo not drawn) | 29.8% |  |  | 15.5 mg/kg | 5.96 | 5.04 | Activity (Mus musculus [9]): Anti-arrhythmic; Activity (Mus musculus [10]): Anti-arrhythmic; Activity (Mus musculus [11]): Anti-arrhythmic; Activity (Mus musculus [12]): Anti-arrhythmic
C=C(c1ccc(Cl)c(Cl)c1OCC(O)CNC(C)C)n1ccnc1 (stereo not drawn) |  |  | Anti-arrhythmic |  | 4.9 | 4.52 | Activity (Mus musculus [13]): Anti-arrhythmic
C=C(c1cc(Cl)cc(C)c1OCC(O)CNC(C)C)n1ccnc1 (stereo not drawn) | 37.9% | Anti-arrhythmic | Anti-arrhythmic | 48.8 mg/kg | 5.93 | 5.22 | 
C=C(c1cc(C)cc(C)c1OCC(O)CNC(C)(C)C)n1ccnc1 (stereo not drawn) | 31.8% | Anti-arrhythmic | Anti-arrhythmic | 15.9 mg/kg | 6.58 | 5.55 | 
C=C(c1c(Cl)ccc(Cl)c1OC[C@H](O)CNC(C)C)n1ccnc1.Cl |  | Anti-arrhythmic | Anti-arrhythmic |  | 5.19 | 4.46 | Decrease (Cavia porcellus [14]): 39.5%; Activity (Mus musculus [15]): Anti-arrhythmic
C=C(c1ccccc1OCC(O)CNC(C)(C)C)n1cnc2ccccc21 (stereo not drawn) |  | Anti-arrhythmic | Anti-arrhythmic |  | 7.08 | 7.29 | 
C=C(c1ccccc1OCC(O)CNC(C)(C)C)n1cccn1 (stereo not drawn) |  |  |  |  | 8.01 | 8.1 | Activity (Mus musculus [7]): Anti-arrhythmic
CC(C)NCC(O)COc1cccc2ccccc12 (stereo not drawn) [PROPRANOLOL] |  |  |  |  |  |  | Sinus beats (Canis familiaris [16]): 51.6%; Decrease (Cavia porcellus [14]): 33.5%; Activity (Mus musculus [9]): Anti-arrhythmic; Activity (Mus musculus [7]): Anti-arrhythmic; Activity (Mus musculus [8]): Anti-arrhythmic; Sinus beats (Canis familiaris [17]): 12%
C=C(c1c(C)ccc(C)c1OCC(O)CNC(C)C)n1ccnc1 (stereo not drawn) | 35.7% | Anti-arrhythmic | Anti-arrhythmic | 30.7 mg/kg | 6.43 | 6.23 | 
C=C(c1cccc(OC)c1OCC(O)CNC(C)(C)C)n1cnc2ccccc21 (stereo not drawn) | 39.2% | Anti-arrhythmic | Anti-arrhythmic | 19.8 mg/kg | 7.03 | 7.03 | 
C=C(c1cccc(C)c1OCC(O)CNC(C)(C)C)n1ccnc1 (stereo not drawn) | 46.6% | Anti-arrhythmic | Anti-arrhythmic | 23.1 mg/kg | 5.62 | 5.81 | Activity (Mus musculus [9]): Anti-arrhythmic; Activity (Mus musculus [11]): Anti-arrhythmic
C=C(c1c(Cl)ccc(Cl)c1OC[C@@H](O)CNC(C)C)n1ccnc1.Cl |  |  | Anti-arrhythmic |  | 5.05 | 5.08 | Decrease (Cavia porcellus [14]): 40.3%; Activity (Mus musculus [18]): Anti-arrhythmic; Activity (Mus musculus [15]): Anti-arrhythmic; Activity (Mus musculus [8]): Anti-arrhythmic
C=C(c1ccccc1OCC(O)CNC(C)C)n1cnc(C)c1 (stereo not drawn) |  |  | Anti-arrhythmic |  | 7.16 | 7.19 | 
C=C(c1c(C)ccc(Cl)c1OCC(O)CNC(C)(C)C)n1ccnc1 (stereo not drawn) | 49.8% | Anti-arrhythmic | Anti-arrhythmic | 29.5 mg/kg | 5.77 | 5.04 | Duration (Canis familiaris [19]): 30 min; Sinus beats (Canis familiaris [20]): 59.1%; Sinus beats (Canis familiaris [21]): 11.7%; Activity (Mus musculus [18]): Anti-arrhythmic; Activity (Mus musculus [15]): Anti-arrhythmic
CC(C)NCC(O)COc1ccccc1Cn1ccnc1 (stereo not drawn) | 14.2% |  |  |  | 6.66 | 6.69 | 
C/C=C(\c1ccccc1OCC(O)CNC(C)C)n1ccnc1 (stereo not drawn) | 18.6% |  |  |  | 6.76 | 6.52 | 
CC(C)=C(c1cc(Cl)ccc1OCC(O)CNC(C)C)n1ccnc1 (stereo not drawn) | 21.6% |  |  |  | 5.19 | 4.9 | 
C=C(c1cc(Cl)cc(Cl)c1OCC(O)CNC(C)(C)C)n1ccnc1 (stereo not drawn) | 27.1% |  |  |  | 6.51 | 6.3 | 
C=C(c1cc(Cl)c(Cl)cc1OCC(O)CNC(C)C)n1ccnc1 (stereo not drawn) | 23.8% |  |  |  | 6.23 | 6.64 | 
C=C(c1c(Cl)cc(Cl)cc1OCC(O)CNC(C)C)n1ccnc1 (stereo not drawn) | 19.6% |  |  |  | 6.27 | 6.44 | 
C=C(c1ccccc1OCC(O)CNC(C)C)n1cncn1 (stereo not drawn) |  | Anti-arrhythmic | Anti-arrhythmic |  | 6.33 | 6.12 | Duration (Canis familiaris [19]): 15 min; Sinus beats (Canis familiaris [20]): 28.3%; Sinus beats (Canis familiaris [21]): 9.8%; Activity (Mus musculus [9]): Anti-arrhythmic
C=C(c1cccc(OC)c1OCC(O)CNC(C)C)n1cnc2ccccc21 (stereo not drawn) | 22.3% |  |  |  | 6.41 | 6.26 | 
C=C(c1ccc(Cl)cc1OCC(O)CNC)n1ccnc1 (stereo not drawn) | 17.8% |  |  |  | 6.21 | 6.19 | 
